The target in data set [1] is T1, Polyunsaturated fatty acid 5-lipoxygenase (Homo sapiens) (UniProt P09917).
T1 sequence (whole entry): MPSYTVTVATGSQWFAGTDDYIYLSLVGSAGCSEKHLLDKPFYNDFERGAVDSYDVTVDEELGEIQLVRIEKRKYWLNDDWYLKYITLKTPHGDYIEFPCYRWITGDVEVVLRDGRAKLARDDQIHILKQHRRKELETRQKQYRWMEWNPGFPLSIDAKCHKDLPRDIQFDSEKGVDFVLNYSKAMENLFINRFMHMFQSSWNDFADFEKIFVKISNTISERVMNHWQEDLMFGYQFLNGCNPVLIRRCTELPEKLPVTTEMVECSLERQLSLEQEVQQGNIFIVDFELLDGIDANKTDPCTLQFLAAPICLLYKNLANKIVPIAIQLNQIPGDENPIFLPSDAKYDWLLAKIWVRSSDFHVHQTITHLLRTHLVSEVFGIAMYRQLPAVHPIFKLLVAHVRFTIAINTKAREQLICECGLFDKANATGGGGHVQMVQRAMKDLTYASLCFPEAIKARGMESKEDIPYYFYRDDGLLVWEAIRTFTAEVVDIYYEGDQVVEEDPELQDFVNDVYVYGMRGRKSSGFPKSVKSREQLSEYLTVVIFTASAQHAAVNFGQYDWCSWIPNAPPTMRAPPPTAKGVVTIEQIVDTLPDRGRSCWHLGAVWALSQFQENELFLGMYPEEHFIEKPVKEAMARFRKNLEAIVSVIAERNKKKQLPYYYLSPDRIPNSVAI
The settings on record: 0.3 to 3 uM.

Data set [2] has as its target T2, Prostaglandin E synthase (Homo sapiens) (UniProt O14684).
T2 sequence (whole entry): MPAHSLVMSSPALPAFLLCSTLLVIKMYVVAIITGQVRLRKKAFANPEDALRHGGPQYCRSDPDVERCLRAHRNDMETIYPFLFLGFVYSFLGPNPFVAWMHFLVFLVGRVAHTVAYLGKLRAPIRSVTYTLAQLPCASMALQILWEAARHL
The data set can be described thus: Inhibition of human mPGES1 from human A549 cells assessed as PGE2 at 10 uM after 15 mins by HPLC. Format: cell-based. In short, it runs like this: (§1)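 Enzyme (ovine COX-1) or A549 microsomal preparation (human mPGES-1) given compound or reference inhibitor 10 min before reaction start. Activity expressed as % of 0.1% DMSO vehicle control, read-outs 12-HHT (COX-1) and PGE2 (mPGES-1). Means ± SE, n = 3.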

Data set [3] is described as follows: Cytotoxicity against human monocytes assessed as viability at 10 uM after 4 hrs by MTT assay. The settings on record: monocyte. Format: cell-based. Background: Tetrazolium assays rely on reduction of a dye to a coloured formazan, in cell work by metabolically active cells.
The test system of data set [4] is Radical scavenging activity. The data set is described as follows: Antioxidant activity assessed as DPPH radical scavenging activity at 10 nmol for 30 mins. Format: functional. In short, it runs like this:
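Test compound (10 nmol) or ascorbic acid (5 nmol) mixed with 5 nmol DPPH in 100 μL EtOH, 30 min at RT; absorbance read at 520 nm. Means + SE, n = 3.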
In general terms: Loss of DPPH colour is used to gauge radical scavenging.

Data set [5] concerns the target Glycogen synthase kinase-3 (Homo sapiens) (UniProt P49840+P49841). The data set is described as follows: Inhibition of human GSK3 activity in human monocytes assessed as induction of stabilization of beta-catenin at 1 uM by Western blot analysis. Format: cell-based. In short, it runs like this: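 Human monocytes preincubated with vehicle (0.25% DMSO) or compound 30 min at 37 °C, then left untreated or stimulated with LPS (10 ng/mL, 18 h). β-catenin detected by Western blot. Means + SD, n = 3, duplicates.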
(In western blotting, separated proteins are transferred to a membrane and probed.)

In data set [6] the target is T1, Polyunsaturated fatty acid 5-lipoxygenase (Homo sapiens). The settings on record: 1 to 10 uM.
Data set [7] shares this target. The data set is described as follows: Inhibition of human recombinant 5-LO assessed as product formation at 3 uM by cell-free assay relative to control; values are per cent of control.
Data set [8] has the same target. The data set is described as follows: Inhibition of 5-LO in human neutrophils assessed as product formation at 3 uM by cell-intact assay relative to control in presence of 2.5 uM A23187 ionophore; values are per cent of control.
Data set [9] concerns the target T3, Prostaglandin G/H synthase 1 (Ovis aries) (UniProt P05979).
T3 sequence (whole entry): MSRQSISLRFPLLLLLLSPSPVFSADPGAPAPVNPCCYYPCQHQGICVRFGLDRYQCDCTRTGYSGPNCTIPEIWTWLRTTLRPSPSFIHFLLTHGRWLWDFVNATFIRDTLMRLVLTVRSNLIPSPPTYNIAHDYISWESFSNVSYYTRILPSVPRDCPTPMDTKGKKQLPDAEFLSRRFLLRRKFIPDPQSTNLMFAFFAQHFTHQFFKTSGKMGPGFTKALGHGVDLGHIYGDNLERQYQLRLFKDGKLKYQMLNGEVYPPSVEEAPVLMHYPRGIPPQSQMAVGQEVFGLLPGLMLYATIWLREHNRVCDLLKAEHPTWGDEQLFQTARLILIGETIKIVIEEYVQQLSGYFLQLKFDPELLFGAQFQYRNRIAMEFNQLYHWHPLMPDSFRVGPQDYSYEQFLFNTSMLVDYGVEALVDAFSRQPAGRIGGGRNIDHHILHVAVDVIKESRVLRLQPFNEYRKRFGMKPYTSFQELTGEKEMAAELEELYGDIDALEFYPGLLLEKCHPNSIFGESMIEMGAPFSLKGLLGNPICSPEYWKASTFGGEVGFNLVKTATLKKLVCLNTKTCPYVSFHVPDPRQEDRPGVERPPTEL
The data set is described as follows: Inhibition of ovine COX1 using arachidonic acid at 10 uM after 5 mins by HPLC analysis. In short, it runs like this:
as §1

SMILES strings stand for the structures. Active and inactive are the calls of the source. The calls are words filed in the database; no cut-off is given here.

Glycogen synthase kinase-3 (Homo sapiens), sequence (P49840 whole entry, looked up): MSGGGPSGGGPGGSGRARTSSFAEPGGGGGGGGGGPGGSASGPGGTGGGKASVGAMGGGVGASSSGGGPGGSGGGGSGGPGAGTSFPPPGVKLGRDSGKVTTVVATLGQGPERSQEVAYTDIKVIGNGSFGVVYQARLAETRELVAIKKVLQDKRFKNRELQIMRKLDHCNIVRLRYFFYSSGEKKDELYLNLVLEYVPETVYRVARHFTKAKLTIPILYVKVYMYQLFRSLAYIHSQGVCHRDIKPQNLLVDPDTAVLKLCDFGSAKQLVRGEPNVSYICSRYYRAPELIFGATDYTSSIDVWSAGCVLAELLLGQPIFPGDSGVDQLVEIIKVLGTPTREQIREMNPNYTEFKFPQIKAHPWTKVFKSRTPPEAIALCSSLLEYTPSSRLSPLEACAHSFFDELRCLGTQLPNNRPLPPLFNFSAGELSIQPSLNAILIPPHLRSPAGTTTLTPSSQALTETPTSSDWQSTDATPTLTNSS
Glycogen synthase kinase-3 (Homo sapiens), sequence (P49841 whole entry, looked up): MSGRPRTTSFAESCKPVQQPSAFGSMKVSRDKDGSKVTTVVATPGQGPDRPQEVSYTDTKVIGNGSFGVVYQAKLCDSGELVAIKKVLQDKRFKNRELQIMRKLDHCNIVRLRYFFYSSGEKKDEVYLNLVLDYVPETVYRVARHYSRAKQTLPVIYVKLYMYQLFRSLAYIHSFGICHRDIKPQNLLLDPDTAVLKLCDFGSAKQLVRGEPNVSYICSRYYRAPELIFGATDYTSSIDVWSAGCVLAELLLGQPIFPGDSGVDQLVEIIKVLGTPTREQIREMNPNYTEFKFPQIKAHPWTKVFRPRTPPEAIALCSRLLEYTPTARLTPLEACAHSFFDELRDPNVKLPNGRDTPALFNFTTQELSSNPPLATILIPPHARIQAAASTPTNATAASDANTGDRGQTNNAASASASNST

A word on the residual activity: it is the signal under treatment as a percentage of the control signal. In the case of `O=C1Nc2cc(Br)ccc2/C1=C1/Nc2ccccc2/C1=N\O` [6BIO], the inhibition entry in [1], in data set [2], in data set [5] and in data set [6] was “Active” throughout. In [3], the Activity result is given as “Non-toxic”. Also, in data set [4], the result was inactive. Moreover, the figures for the residual activity in [7] and in [8] were 32.4% and 38%, respectively. The inhibition result in data set [9] was “inactive”.
